Test results taken from ChEMBL document CHEMBL1122205, “Catechol O-methyltransferase. 12. Affinity labeling the active site with the oxidation products of 5,6-dihydroxyindole” (J Med Chem, 1982).

Tests used:
[1] = biological target: T1, Catechol O-methyltransferase (Rattus norvegicus) (UniProt P22734); assay: Compound was evaluated for its ability to inactivate Catechol O-methyltransferase before dialysis
T1 sequence (whole entry): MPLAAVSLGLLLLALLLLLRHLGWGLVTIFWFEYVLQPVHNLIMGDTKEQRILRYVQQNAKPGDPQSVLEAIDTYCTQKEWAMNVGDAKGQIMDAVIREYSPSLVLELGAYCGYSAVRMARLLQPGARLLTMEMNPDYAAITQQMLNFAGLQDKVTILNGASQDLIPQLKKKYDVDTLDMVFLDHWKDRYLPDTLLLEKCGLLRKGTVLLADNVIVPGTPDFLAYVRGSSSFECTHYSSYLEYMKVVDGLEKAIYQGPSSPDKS
Method in brief: (§1)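 Purified rat liver COMT preincubated 60 min at 37 °C with inhibitor (0.5 mM), MgCl2 1.20 mM, phosphate buffer pH 7.60. Residual activity relative to unpreincubated controls (dialyzed 24 h for post-dialysis line); duplicate means.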

[2] = biological target: T2, Catechol O-methyltransferase (Rattus norvegicus, UniProt P22734); assay: (§2) Kinetic constants for the inactivation of Catechol O-methyltransferase by the compound
T2 sequence (P22734 whole entry): T1 sequence (whole entry)

[3] = biological target: T1, Catechol O-methyltransferase (Rattus norvegicus); assay: Evaluated for its ability to inactivate Catechol O-methyltransferase under aerobic conditions, after 60 min at 37 degree. C; parameters: concentration or dose not given beside the values
Method in brief: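 Aerobic preincubation of purified rat liver COMT with inhibitor (0.5 mM), MgCl2 1.20 mM, phosphate buffer pH 7.60 for 60 min at 37 °C. Residual activity versus controls assayed directly after inhibitor addition; duplicate means.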

[4] = biological target: T1, Catechol O-methyltransferase (Rattus norvegicus); assay: Compound was evaluated for its ability to inactivate Catechol O-methyltransferase after dialysis; method in brief: as §1
[5] = biological target: T1, Catechol O-methyltransferase (Rattus norvegicus); assay: Kinetic constants for the inactivation of cCatechol O-methyltransferase by the compound
[6] = biological target: T1, Catechol O-methyltransferase (Rattus norvegicus); assay: Evaluated for its ability to inactivate Catechol O-methyltransferase under anaerobic conditions, after 60 min at 37 degree. C; parameters: concentration or dose not given beside the values
Method in brief: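 Anaerobic variant: preincubation (inhibitor 0.5 mM, MgCl2 1.20 mM, phosphate pH 7.60, purified rat liver COMT, 60 min, 37 °C) in sealed ampules under nitrogen, inhibitor stocks in deoxygenated water, samples withdrawn by syringe and assayed in ampules under nitrogen.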

[7] = biological target: T1, Catechol O-methyltransferase (Rattus norvegicus); assay: as §2

Row | Structure (SMILES) | residual activity [1] [c.p.m.] | Ki [2] [mM] | residual activity [3] [%] | residual activity [4] [c.p.m.] | K2 [5] [min⁻¹] | residual activity [6] [%] | K2 [7] [min⁻¹]
1 | Cc1c(O)c(O)c(C)c2[nH]ccc12 | 322 | 7.26 | 4.5 | 212 |  | 96 | 1.12
2 | NCCc1c[nH]c2cc(O)c(O)cc12 | 242 | 0.328 | 0 | 232 |  | 89 | 0.086
3 | Oc1cc2cc[nH]c2cc1O | 282 | 3.46 | 0 | 228 |  | 96 | 0.55

The next lines start with the values.

Row | residual activity [1] [c.p.m.] | Ki [2] [mM] | residual activity [3] [%] | residual activity [4] [c.p.m.] | K2 [5] [min⁻¹] | residual activity [6] [%] | K2 [7] [min⁻¹] | Structure (SMILES)
4 | 396 | 15.2 | 0 | 351 | 0.47 | 81 |  | Cc1c(O)c(O)cc2[nH]ccc12
5 | 277 | 1.14 | 0 | 262 |  | 84 | 0.16 | Cc1c(O)c(O)cc2cc[nH]c12
